According to ChEMBL document CHEMBL4431364, “Discovery and synthetic optimization of a novel scaffold for hydrophobic tunnel-targeted autotaxin inhibition” (Bioorg Med Chem, 2016):
Calls of active or inactive are those of the source. The calls are words filed in the database; no cut-off is given here.

Assays:
Autotaxin [1] = molecular target: T1, Autotaxin (Homo sapiens, UniProt Q13822); test: Inhibition of C-terminal FLAG tagged human recombinant ATX expressed in insect sf9 cells using FS-3 as substrate measured every 2 mins for 60 mins by FRET assay
Procedure, shortened: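 Dose response over 0.03 to 30 μM compound, 10 nM human FLAG-fusion ATX, 1 μM FS-3 in pH 8.0 Tris/BSA assay buffer. Fluorescence at 485/520 nm every 2 min for 60 min at 37 °C, normalized to no-ATX and no-compound controls. IC50 by non-linear regression. Triplicate.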

Autotaxin [2] = molecular target: T1, Autotaxin; test: Inhibition of C-terminal FLAG tagged human recombinant ATX expressed in insect sf9 cells at 10 uM using FS-3 as substrate measured every 2 mins for 60 mins by FRET assay
Procedure, shortened: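 10 μM compound with 10 nM human FLAG-fusion ATX in pH 8.0 Tris buffer (30 μM BSA, 1 mM CaCl2, 1 mM MgCl2, 5 mM KCl, 140 mM NaCl) and 1 μM FS-3. Fluorescence at ex 485/em 520 nm read every 2 min for 60 min at 37 °C. Normalized to no-ATX (0%) and ATX without compound (100%). Triplicate.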

Autotaxin [3] = molecular target: T1, Autotaxin; test: Inhibition of C-terminal FLAG tagged human recombinant ATX expressed in insect sf9 cells at 10 uM using pNP-TMP as substrate measured every 2 mins for 60 mins by absorbance
Autotaxin [4] = molecular target: T1, Autotaxin; test: Inhibition of C-terminal FLAG tagged human recombinant ATX expressed in insect sf9 cells using pNP-TMP as substrate measured every 2 mins for 60 mins by absorbance
Procedure, shortened: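 Dose response 0.03 to 30 μM compound against 10 nM human FLAG-fusion ATX with 1 mM pNP-TMP in pH 8.0 Tris/BSA buffer. A405 every 2 min for 60 min at 37 °C, normalized to no-enzyme and uninhibited controls. IC50 by non-linear regression. Triplicate.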

[5] = molecular target: Lysophosphatidic acid receptor 4 (Homo sapiens) (UniProt Q99677); test: Agonist activity at LPA receptor 4 (unknown origin) assessed as calcium mobilization after 30 mins by fluorescence analysis; type: functional
[6] = molecular target: T2, Glycerophosphocholine cholinephosphodiesterase ENPP6 (Homo sapiens) (UniProt Q6UWR7); test: Inhibition of C-terminal FLAG tagged human recombinant NPP6 expressed in insect sf9 cells assessed as remaining enzyme activity response at 10 uM using pNPPC as substrate measured every 2 mins for 1 hr by […]
T2 sequence (whole entry): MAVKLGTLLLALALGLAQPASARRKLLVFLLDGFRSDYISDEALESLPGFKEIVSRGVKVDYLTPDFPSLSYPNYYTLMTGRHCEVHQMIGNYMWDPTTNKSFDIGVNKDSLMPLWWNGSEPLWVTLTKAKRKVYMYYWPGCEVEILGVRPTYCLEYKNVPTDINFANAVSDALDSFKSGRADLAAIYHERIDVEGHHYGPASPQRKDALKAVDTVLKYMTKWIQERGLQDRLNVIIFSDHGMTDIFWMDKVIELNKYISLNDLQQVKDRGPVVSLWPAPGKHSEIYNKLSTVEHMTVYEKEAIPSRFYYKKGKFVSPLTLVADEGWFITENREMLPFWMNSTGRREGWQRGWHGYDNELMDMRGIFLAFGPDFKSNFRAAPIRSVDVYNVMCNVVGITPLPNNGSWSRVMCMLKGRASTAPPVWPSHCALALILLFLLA
Procedure, shortened: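 Final 10 nM human FLAG-fusion NPP6, 10 μM compound, 10 μM pNPPC in 500 mM NaCl, 100 mM Tris-HCl, 0.05% Triton X-100, pH 9. A405 at 37 °C every 2 min for 1 h. Background absorbance subtracted. Mean percent response relative to enzyme-only control (no-enzyme = 0%). Triplicate.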

[7] = molecular target: T3, Ectonucleotide pyrophosphatase/phosphodiesterase family member 7 (Homo sapiens) (UniProt Q6UWV6); test: Inhibition of C-terminal FLAG tagged human recombinant NPP7 expressed in insect sf9 cells assessed as remaining enzyme activity response at 10 uM using pNPPC as substrate measured every 2 mins for 1 hr by […]
T3 sequence (whole entry): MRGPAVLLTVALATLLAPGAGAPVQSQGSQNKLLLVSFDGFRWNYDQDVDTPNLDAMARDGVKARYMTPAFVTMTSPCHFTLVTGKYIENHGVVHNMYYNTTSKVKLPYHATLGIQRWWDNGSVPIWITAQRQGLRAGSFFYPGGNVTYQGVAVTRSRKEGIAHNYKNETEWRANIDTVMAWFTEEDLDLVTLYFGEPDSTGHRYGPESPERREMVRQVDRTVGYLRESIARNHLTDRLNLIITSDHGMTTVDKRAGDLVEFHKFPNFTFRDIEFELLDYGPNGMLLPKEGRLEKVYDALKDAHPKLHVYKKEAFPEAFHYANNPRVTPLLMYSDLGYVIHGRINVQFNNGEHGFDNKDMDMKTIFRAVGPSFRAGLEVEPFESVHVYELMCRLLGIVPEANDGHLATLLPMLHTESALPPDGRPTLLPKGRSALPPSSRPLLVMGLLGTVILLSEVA
Procedure, shortened: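 Human FLAG-fusion NPP7 (10 nM final) with 10 μM compound and 10 μM pNPPC in 50 mM Tris-HCl, 150 mM NaCl, 10 mM taurocholate, pH 8. Absorbance at 405 nm, 37 °C, every 2 min for an hour. Background subtracted. Mean percent of enzyme-only response (no-enzyme = 0%). Triplicate.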

[8] = molecular target: Lysophosphatidic acid receptor 1 (Homo sapiens) (UniProt Q92633); test: Agonist activity at LPA receptor 1 (unknown origin) assessed as calcium mobilization after 30 mins by fluorescence analysis; type: functional
[9] = molecular target: Lysophosphatidic acid receptor 2 (Mus musculus) (UniProt Q9JL06); test: Agonist activity at LPA receptor 2 in double knockout MEF assessed as calcium mobilization after 30 mins by fluorescence analysis; type: functional, cell-based
[10] = molecular target: T4, Lysophosphatidic acid receptor 3 (Homo sapiens) (UniProt Q9UBY5); test: Agonist activity at LPA receptor 3 (unknown origin) assessed as calcium mobilization after 30 mins by fluorescence analysis; type: functional
T4 sequence (whole entry): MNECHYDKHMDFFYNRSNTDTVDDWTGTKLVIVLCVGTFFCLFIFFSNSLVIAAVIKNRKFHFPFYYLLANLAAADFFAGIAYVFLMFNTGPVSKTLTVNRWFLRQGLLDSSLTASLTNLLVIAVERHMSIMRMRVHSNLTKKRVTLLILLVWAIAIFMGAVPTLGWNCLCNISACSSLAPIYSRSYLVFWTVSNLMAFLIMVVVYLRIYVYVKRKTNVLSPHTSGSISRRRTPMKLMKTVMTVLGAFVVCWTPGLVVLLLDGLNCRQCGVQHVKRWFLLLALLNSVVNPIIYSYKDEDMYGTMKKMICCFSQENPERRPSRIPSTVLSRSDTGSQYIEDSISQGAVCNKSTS

[11] = molecular target: Lysophosphatidic acid receptor 5 (Homo sapiens) (UniProt Q9H1C0); test: Agonist activity at LPA receptor 5 (unknown origin) assessed as calcium mobilization after 30 mins by fluorescence analysis; type: functional
[12] = molecular target: Lysophosphatidic acid receptor 1 (Homo sapiens) (UniProt Q92633); test: Antagonist activity at LPA receptor 1 (unknown origin) assessed as inhibition of LPA induced calcium mobilization at 0.01 to 10 uM after 30 mins by fluorescence analysis; type: functional
[13] = molecular target: Lysophosphatidic acid receptor 2 (Mus musculus) (UniProt Q9JL06); test: Antagonist activity at LPA receptor 2 in double knockout MEF assessed as inhibition of LPA induced calcium mobilization at 0.01 to 10 uM after 30 mins by fluorescence analysis; type: functional, cell-based
[14] = molecular target: T4, Lysophosphatidic acid receptor 3 (Homo sapiens); test: Antagonist activity at LPA receptor 3 (unknown origin) assessed as inhibition of LPA induced calcium mobilization at 0.01 to 10 uM after 30 mins by fluorescence analysis; type: functional
[15] = molecular target: Lysophosphatidic acid receptor 4 (Homo sapiens) (UniProt Q99677); test: Antagonist activity at LPA receptor 4 (unknown origin) assessed as inhibition of LPA induced calcium mobilization at 0.01 to 10 uM after 30 mins by fluorescence analysis; type: functional
[16] = molecular target: Lysophosphatidic acid receptor 5 (Homo sapiens) (UniProt Q9H1C0); test: Antagonist activity at LPA receptor 5 (unknown origin) assessed as inhibition of LPA induced calcium mobilization at 0.01 to 10 uM after 30 mins by fluorescence analysis; type: functional
[17] = molecular target: Lysophosphatidic acid receptor 2 (Mus musculus) (UniProt Q9JL06); test: Potentiation of LPA induced activity at LPA receptor 2 in double knockout MEF assessed as calcium mobilization at 0.01 to 10 uM after 30 mins in presence of BSA by Fura-2AM based fluorescence analysis; type: functional, cell-based
Autotaxin [18] = molecular target: T1, Autotaxin; test: Potency index, ratio of IC50 for GRI392104 to IC50 for test compound for inhibition of C-terminal FLAG tagged human recombinant ATX expressed in insect sf9 cells using FS-3 as substrate measured every 2 mins for 60 mins by FRET assay

Chain of Lysophosphatidic acid receptor 2 (Mus musculus) (Q9JL06 whole entry): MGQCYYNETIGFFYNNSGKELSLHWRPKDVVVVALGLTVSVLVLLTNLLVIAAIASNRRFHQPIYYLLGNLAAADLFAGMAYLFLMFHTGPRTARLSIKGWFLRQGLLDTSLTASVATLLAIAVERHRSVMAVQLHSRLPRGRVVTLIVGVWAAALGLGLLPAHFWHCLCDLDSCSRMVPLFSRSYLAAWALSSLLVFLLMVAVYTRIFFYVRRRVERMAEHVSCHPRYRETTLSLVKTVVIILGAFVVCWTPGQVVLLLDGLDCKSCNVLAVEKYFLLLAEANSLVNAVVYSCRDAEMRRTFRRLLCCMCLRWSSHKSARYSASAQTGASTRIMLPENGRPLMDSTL
Chain of Lysophosphatidic acid receptor 1 (Homo sapiens) (Q92633 whole entry): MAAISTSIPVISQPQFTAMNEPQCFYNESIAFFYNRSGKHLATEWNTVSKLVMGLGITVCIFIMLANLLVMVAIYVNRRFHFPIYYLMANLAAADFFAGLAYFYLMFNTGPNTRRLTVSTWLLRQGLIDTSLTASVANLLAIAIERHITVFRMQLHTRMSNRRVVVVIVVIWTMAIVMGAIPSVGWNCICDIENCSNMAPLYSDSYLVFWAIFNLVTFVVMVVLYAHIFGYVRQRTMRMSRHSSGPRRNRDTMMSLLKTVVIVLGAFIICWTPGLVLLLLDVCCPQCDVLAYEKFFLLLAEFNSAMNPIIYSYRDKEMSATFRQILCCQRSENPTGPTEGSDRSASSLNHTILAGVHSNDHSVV
Chain of Lysophosphatidic acid receptor 5 (Homo sapiens) (Q9H1C0 whole entry): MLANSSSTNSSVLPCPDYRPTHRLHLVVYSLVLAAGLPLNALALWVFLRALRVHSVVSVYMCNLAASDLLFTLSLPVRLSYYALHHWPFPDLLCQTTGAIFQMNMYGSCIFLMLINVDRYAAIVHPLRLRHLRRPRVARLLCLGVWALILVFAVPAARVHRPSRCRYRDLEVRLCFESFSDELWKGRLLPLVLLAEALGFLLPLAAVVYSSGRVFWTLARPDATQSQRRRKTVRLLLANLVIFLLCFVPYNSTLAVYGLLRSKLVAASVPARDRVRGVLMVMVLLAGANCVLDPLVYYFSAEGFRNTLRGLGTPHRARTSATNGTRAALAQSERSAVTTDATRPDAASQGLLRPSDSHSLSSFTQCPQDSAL
Chain of Lysophosphatidic acid receptor 4 (Homo sapiens) (Q99677 whole entry): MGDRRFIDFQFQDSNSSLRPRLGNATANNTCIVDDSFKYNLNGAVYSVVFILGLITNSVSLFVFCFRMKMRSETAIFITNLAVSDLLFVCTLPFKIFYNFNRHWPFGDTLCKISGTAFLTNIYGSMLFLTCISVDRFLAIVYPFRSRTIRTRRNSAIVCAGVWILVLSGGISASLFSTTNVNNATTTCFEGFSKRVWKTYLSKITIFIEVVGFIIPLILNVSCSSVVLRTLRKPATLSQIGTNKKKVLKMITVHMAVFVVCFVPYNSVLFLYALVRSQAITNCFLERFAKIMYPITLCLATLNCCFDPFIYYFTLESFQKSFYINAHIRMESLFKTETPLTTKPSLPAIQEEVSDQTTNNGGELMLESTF

- IC50 (Autotaxin [1]): 0.67 µM
- inhibition (Autotaxin [2]): 84.3%
- inhibition (Autotaxin [3]): 52.1%
- IC50 (Autotaxin [4]): 8.9 µM
- Activity [5]: inactive
- Activity [6]: 89.8%
- Activity [7]: 102%
- Activity [8]: inactive
- Activity [9]: inactive
- Activity [10]: inactive
- Activity [11]: inactive
- inhibition [12]: inactive
- inhibition [13]: inactive
- inhibition [14]: inactive
- inhibition [15]: inactive
- inhibition [16]: inactive
- Activity [17]: Active
- Ratio IC50 (Autotaxin [18]): 6
SMILES: O=C(COc1cc(Cl)cc(Cl)c1)N1CCN(c2cccc([N+](=O)[O-])c2)CC1
